ChEMBL document CHEMBL1126751, “Studies on quinazolines. 5. 2,3-dihydroimidazo[1,2-c]quinazoline derivatives: a novel class of potent and selective alpha 1-adrenoceptor antagonists and antihypertensive agents” (J Med Chem, 1993)
Active and inactive are the calls of the source. No cut-off for these calls is given here.

Experiments:
[1] = biological target: T1, Adrenergic receptor alpha-1 (Rattus norvegicus, UniProt P15823+P23944+P43140); assay: Binding affinity against alpha-1 adrenergic receptor by measuring displacement of [3H]prazosin from rat brain cortex membranes (in vitro).; format: cell membranes, Membrane
T1 sequence (P15823 whole entry): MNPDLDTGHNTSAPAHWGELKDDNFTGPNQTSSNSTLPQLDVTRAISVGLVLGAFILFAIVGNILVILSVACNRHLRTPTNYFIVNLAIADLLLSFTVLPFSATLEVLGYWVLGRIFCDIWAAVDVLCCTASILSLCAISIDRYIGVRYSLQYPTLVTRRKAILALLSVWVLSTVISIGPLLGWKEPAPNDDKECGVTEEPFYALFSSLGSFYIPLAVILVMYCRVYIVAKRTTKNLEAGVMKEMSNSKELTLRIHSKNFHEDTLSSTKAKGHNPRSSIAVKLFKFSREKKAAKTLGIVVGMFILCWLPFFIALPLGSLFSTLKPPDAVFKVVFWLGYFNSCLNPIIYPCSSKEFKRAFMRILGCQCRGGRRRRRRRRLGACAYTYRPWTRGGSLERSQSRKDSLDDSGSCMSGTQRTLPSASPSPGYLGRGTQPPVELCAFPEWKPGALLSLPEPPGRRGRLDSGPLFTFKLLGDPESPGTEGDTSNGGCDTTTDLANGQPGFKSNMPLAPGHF
T1 sequence (P23944 whole entry): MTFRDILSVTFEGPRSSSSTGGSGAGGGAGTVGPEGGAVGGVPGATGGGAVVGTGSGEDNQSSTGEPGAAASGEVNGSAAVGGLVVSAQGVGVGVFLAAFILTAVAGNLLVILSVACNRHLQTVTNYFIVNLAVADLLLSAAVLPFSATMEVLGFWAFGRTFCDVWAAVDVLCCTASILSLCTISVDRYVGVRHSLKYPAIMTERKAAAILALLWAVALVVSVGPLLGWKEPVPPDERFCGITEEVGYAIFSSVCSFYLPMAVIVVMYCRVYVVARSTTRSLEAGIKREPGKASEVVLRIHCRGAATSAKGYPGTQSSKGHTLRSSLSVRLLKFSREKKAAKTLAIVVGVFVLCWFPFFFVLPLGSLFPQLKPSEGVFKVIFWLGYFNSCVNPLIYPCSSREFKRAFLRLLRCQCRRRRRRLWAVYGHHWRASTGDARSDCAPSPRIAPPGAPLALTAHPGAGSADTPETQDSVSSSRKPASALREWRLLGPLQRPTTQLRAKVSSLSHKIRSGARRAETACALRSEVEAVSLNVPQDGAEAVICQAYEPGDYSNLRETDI
T1 sequence (P43140 whole entry): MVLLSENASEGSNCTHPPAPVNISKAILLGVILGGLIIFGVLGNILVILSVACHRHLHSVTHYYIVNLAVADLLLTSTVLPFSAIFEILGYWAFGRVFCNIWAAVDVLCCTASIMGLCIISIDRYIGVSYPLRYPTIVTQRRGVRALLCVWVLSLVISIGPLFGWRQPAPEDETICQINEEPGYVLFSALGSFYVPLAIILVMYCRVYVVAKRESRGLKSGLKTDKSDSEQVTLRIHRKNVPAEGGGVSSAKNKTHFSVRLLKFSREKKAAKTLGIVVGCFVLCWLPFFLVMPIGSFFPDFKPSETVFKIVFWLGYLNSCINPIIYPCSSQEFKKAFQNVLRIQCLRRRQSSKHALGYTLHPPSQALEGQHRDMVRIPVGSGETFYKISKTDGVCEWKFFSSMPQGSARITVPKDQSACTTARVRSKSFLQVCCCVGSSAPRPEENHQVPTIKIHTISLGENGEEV

[2] = test system: Rattus norvegicus; assay: Blood pressure lowering activity in spontaneously hypertensive rats (SHR) after 1 hour of administration (iv) of dose of 2.0 mg/kg […]; format: functional
[3] = test system: Rattus norvegicus; assay: Blood pressure lowering activity in spontaneously hypertensive rats (SHR) after 1 hour of administration (iv) of dose of 0.5 mg/kg […]; format: functional
[4] = test system: Rattus norvegicus; assay: Blood pressure lowering activity in spontaneously hypertensive rats (SHR) after 6 hours of administration (iv) of dose of 2.0 mg/kg […]; format: functional
[5] = biological target: T2, Adrenergic receptor alpha-2 (Rattus norvegicus, UniProt P22086+P19328+P22909); assay: Binding affinity against alpha-2 adrenergic receptor by measuring displacement of [3H]clonidine from rat brain cortex membranes (in vitro).; format: cell membranes, Membrane
T2 sequence (P22086 whole entry): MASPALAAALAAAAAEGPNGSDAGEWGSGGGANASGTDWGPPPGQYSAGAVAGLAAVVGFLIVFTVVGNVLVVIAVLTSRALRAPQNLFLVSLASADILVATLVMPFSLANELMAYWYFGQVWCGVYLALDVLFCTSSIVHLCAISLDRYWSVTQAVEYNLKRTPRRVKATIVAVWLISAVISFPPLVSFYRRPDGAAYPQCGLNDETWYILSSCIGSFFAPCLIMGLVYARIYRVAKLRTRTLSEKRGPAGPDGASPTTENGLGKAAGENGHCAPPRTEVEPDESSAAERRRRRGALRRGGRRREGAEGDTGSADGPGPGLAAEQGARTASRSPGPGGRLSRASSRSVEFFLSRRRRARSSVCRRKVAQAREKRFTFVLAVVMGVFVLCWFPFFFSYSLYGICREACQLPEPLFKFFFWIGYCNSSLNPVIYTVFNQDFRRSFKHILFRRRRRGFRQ
T2 sequence (P19328 whole entry): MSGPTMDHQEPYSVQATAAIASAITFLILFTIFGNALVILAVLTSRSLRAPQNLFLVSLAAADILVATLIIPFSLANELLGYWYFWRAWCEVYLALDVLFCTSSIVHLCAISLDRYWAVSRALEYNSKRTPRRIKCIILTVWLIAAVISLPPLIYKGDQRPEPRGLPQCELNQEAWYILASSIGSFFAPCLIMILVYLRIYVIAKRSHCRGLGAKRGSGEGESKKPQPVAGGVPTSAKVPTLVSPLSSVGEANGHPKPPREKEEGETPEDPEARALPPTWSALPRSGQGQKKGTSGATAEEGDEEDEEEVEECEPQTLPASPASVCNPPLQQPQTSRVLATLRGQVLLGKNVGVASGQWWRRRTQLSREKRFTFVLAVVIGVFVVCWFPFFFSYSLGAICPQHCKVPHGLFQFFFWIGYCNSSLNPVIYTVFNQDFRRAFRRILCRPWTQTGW
T2 sequence (P22909 whole entry): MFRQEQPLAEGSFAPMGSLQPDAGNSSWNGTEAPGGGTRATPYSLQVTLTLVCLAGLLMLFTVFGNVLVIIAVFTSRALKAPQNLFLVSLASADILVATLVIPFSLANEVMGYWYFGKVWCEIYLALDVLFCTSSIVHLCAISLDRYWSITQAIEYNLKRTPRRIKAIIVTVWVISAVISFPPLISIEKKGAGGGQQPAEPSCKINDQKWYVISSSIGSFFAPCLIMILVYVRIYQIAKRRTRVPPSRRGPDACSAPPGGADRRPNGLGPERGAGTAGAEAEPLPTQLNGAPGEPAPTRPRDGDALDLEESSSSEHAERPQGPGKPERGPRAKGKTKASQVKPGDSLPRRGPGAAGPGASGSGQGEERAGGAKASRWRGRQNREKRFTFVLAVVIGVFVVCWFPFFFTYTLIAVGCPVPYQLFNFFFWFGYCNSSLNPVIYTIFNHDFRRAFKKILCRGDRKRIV

[6] = test system: Rattus norvegicus; assay: Blood pressure lowering activity in spontaneously hypertensive rats (SHR) after 6 hours of administration (iv) of dose of 0.5 mg/kg […]; format: functional
[7] = test system: Rattus norvegicus; assay: Blood pressure lowering activity in spontaneously hypertensive rats (SHR) after 6 hours of administration (iv) of dose of 0.5 mg/kg; Did not last more than 1/2 hr […]; format: functional, organism-based; design: dose 0.5 mg/kg
[8] = test system: Rattus norvegicus; assay: Blood pressure lowering activity in spontaneously hypertensive rats (SHR) after 1 hour of administration (iv) of dose of 0.5 mg/kg; Did not last more than 1/2 hr […]; format: functional, organism-based; design: dose 0.5 mg/kg
[9] = test system: Rattus norvegicus; assay: Blood pressure lowering activity in spontaneously hypertensive rats (SHR) after 1 hour of administration (iv) of dose of 1.0 mg/kg; format: functional
[10] = test system: Rattus norvegicus; assay: Blood pressure lowering activity in spontaneously hypertensive rats (SHR) after 6 hours of administration (iv) of dose of 0.5 mg/kg; format: functional
[11] = test system: Rattus norvegicus; assay: Blood pressure lowering activity in spontaneously hypertensive rats (SHR) after 6 hours of administration (iv) of dose of 1.0 mg/kg; format: functional
[12] = test system: Rattus norvegicus; assay: Blood pressure lowering activity in spontaneously hypertensive rats (SHR) after 1 hour of administration (iv) of dose of 0.5 mg/kg; format: functional
[13] = test system: Rattus norvegicus; assay: Inhibitory concentration against 5-HT in conscious spontaneously […] rats (SHR); format: functional, organism-based
[14] = biological target: T1, Adrenergic receptor alpha-1; assay: Alpha-1-antagonistic activity against phenylephrine in rat aorta; format: functional, tissue-based
[15] = test system: Rattus norvegicus; assay: Inhibitory concentration against phenylephrine in conscious spontaneously […] rats (SHR); format: functional, organism-based
[16] = test system: Rattus norvegicus; assay: Blood pressure lowering activity in spontaneously hypertensive rats (SHR) after 6 hours of administration (iv) of dose of 0.25 mg/kg; format: functional
In short: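 Anesthetized spontaneously hypertensive rats of either sex, 250–300 g (pentobarbital sodium 40–50 mg/kg ip). Compound given iv via cannulated femoral vein. Arterial pressure recorded via right femoral artery cannula with pressure transducer, body temperature held at 37.5 °C. Value is maximum change in mean blood pressure (mmHg) at the time point. Groups of four to six animals.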

[17] = test system: Rattus norvegicus; assay: Blood pressure lowering activity in spontaneously hypertensive rats (SHR) after 6 hour of administration (iv) of dose of 4.0 mg/kg; Did not last more than 1/2 hr […]; format: functional, organism-based; design: dose 4 mg/kg
[18] = test system: Rattus norvegicus; assay: Blood pressure lowering activity in spontaneously hypertensive rats (SHR) after 1 hour of administration (iv) of dose of 4.0 mg/kg; Did not last more than 1/2 hr […]; format: functional, organism-based; design: dose 4 mg/kg
[19] = test system: Rattus norvegicus; assay: Blood pressure lowering in spontaneously hypertensive rats (SHR) after 1 hour of administration (iv) of dose of 4.0 mg/kg […]; format: functional
[20] = test system: Rattus norvegicus; assay: Blood pressure lowering activity in spontaneously hypertensive rats (SHR) after 6 hours of administration (iv) of dose of 1.0 mg/kg […]; format: functional
[21] = test system: Rattus norvegicus; assay: Blood pressure lowering activity in spontaneously hypertensive rats (SHR) after 1 hour of administration (iv) of dose of 1.0 mg/kg […]; format: functional
[22] = biological target: T1, Adrenergic receptor alpha-1; assay: Alpha-1 antagonistic activity against phenylephrine in rat aorta; format: functional, tissue-based

## CN1C(=O)N2C(=NCC2CN2CCN(c3ccccc3Cl)CC2)c2ccccc21 (stereo not drawn)
[1]
  Ki: 0.068 nM
[2]
  MBP: -24 mmHg
[3]
  MBP: -8.3 mmHg
[4]
  MBP: -14 mmHg
[5]
  Ki: 0.81 µM
[6]
  MBP: -5.9 mmHg

## COc1ccccc1N1CCN(CC2CN=C3c4ccccc4NC(=O)N32)CC1 (stereo not drawn)
[1]
  Ki: 0.21 nM
[7]
  MBP: inactive
[5]
  Ki: 0.593 µM
[8]
  MBP: inactive

## CN1C(=O)N2CC(CN3CCN(c4ccccc4)CC3)N=C2c2ccccc21 (stereo not drawn)
[1]
  Ki: 10.5 nM
[7]
  MBP: inactive
[5]
  Ki: 3.334 µM
[8]
  MBP: inactive

## O=C1Nc2ccccc2C2=NC(CN3CCN(c4ccccc4Cl)CC3)CN12 (stereo not drawn)
[1]
  Ki: 1.1 nM
[9]
  MBP: -40.7 mmHg
[10]
  MBP: -5.7 mmHg
[5]
  Ki: 3.166 µM
[11]
  MBP: -12.6 mmHg
[12]
  MBP: -25.5 mmHg

## O=C1Nc2ccccc2C2=NC(CN3CCN(c4ccccc4)CC3)CN12 (stereo not drawn)
[1]
  Ki: 2.01 nM
[9]
  MBP: -57.5 mmHg
[10]
  MBP: -32.5 mmHg
[13]
  IC50: 0.36 nM
[5]
  Ki: 3.86 µM
[14]
  pA2: 9.82
[11]
  MBP: -44.5 mmHg
[12]
  MBP: -49.3 mmHg
[15]
  IC50: 0.44 nM
[16]
  MBP: -8.75 mmHg

## O=C(c1ccc(F)cc1)C1CCN(CCn2c(=O)[nH]c3ccccc3c2=O)CC1 [KETANSERIN]
[13]
  IC50: 27.8 nM
[15]
  IC50: 5.73 nM

## COc1ccc(N2CCN(CC3CN4C(=O)Nc5ccccc5C4=N3)CC2)cc1 (stereo not drawn)
[1]
  Ki: > 100 nM
[17]
  MBP: inactive
[18]
  MBP: inactive

## O=C1Nc2ccccc2C2=NC(CN3CCN(Cc4ccc5c(c4)OCO5)CC3)CN12 (stereo not drawn)
[1]
  Ki: > 100 nM
[17]
  MBP: inactive
[18]
  MBP: inactive

## O=C1Nc2ccccc2C2=NC(CN3CCN(Cc4ccccc4)CC3)CN12 (stereo not drawn)
[1]
  Ki: 850 nM
[5]
  Ki: > 10 µM
[19]
  MBP: -43.7 mmHg

## CN1C(=O)N2C(=NCC2CN2CCN(c3ccccc3)CC2)c2ccccc21 (stereo not drawn)
[1]
  Ki: 15 nM
[20]
  MBP: -20 mmHg
[21]
  MBP: -23.3 mmHg

## COc1ccccc1N1CCN(CCn2c(=O)[nH]c3ccccc3c2=O)CC1
[1]
  Ki: 0.25 nM
[3]
  MBP: -33.9 mmHg
[5]
  Ki: 1.599 µM
[22]
  pA2: 9.63
[6]
  MBP: -31.7 mmHg

## COc1ccccc1N1CCN(CC2CN3C(=O)Nc4ccccc4C3=N2)CC1 (stereo not drawn)
[1]
  Ki: 1.3 nM
[10]
  MBP: -18.8 mmHg
[5]
  Ki: 3.45 µM
[12]
  MBP: -20 mmHg
